Experimental findings from ChEMBL document CHEMBL2062417, “Biotinylated quercetin as an intrinsic photoaffinity proteomics probe for the identification of quercetin target proteins” (Bioorg Med Chem, 2011) are described below.

Molecules are shown by their SMILES. Calls of active or inactive are those of the source. The calls are words filed in the database; no cut-off is given here.

Experiment [1] deals with Calcium/calmodulin-dependent protein kinase type II subunit beta (Homo sapiens, UniProt Q13554). Kind of experiment: Inhibition of CAMK2 using autocamtide-2 as substrate after 30 mins by PKLight assay.
For experiment [2], the species on record is Homo sapiens. Kind of experiment: Binding affinity to CK2 at 150 uM after 30 mins by silver staining based pull down assay. The essentials:
(§1)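 CK2 (17.5–70 nM) was mixed with 150 μM BioQ in 400 μL 10 mM PBS pH 7.2 with protease inhibitors, with or without 10 mM MgCl2 and 2 μM ATP. Samples were irradiated 30 min on ice (320–400 nm, peak 365 nm) or left unirradiated. Capture was on streptavidin agarose for 1 h, with washes in lysis buffer or 2% SDS Tris buffer, then boiling, SDS-PAGE and silver staining.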

Experiment [3] is filed under the species Homo sapiens. Nature of the experiment: Binding affinity to CK2 at 150 uM followed by UV irradiation for 30 mins with Wood's glass filtered medium pressure mercury arc light by silver staining based pull down assay. The essentials:
as §1

For experiment [4], the system named is Jurkat. Nature of the experiment: Binding affinity to quercetin binding protein in human Jurkat cells at 150 uM followed by UV irradiation for 30 mins with Wood's glass filtered medium pressure mercury arc light after cell lysis by SDS-PAGE based pull down assay. The essentials: (§2)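 Jurkat cells were grown in RPMI with 10% FBS (about 15×10^6 cells) and treated 2 h with 150 μM BioQ in 3% aqueous DMSO. They were heat-shocked at 43 °C for 30 min, recovered 1 h at 37 °C, and UV-irradiated (320–400 nm, peak 365 nm, 30 min, 4 °C) before or after sonication lysis. Streptavidin-agarose capture ran 1 h. Beads were washed ≥3× with lysis buffer or 2% SDS Tris pH 7.4, boiled, run on 12% SDS-PAGE and silver-stained.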

Experiment [5] concerns Jurkat. Kind of experiment: Binding affinity to quercetin binding protein in human Jurkat cells at 150 uM followed by UV irradiation for 30 mins with Wood's glass filtered medium pressure mercury arc light after cell lysis measured after denaturing wash by Western blotting based pull down assay in presence of heat shock. The essentials:
(§3)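 Streptavidin pull-downs from heat-shocked, BioQ-treated (150 μM), UV-irradiated Jurkat cells received a 2% SDS wash. Proteins were transferred from SDS gels to nitrocellulose and blocked overnight in 3% BSA at 4 °C. Blots were probed 1 h with HRP-conjugated anti-biotin antibody and developed with 4-chloro-1-naphthol/0.01% H2O2, with no-UV and no-probe controls.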
For orientation: Immunoblotting shows a protein as a band on a membrane.

Experiment [6] has as its system Jurkat. Kind of experiment: Binding affinity to quercetin binding protein in human Jurkat cells at 150 uM followed by UV irradiation for 30 mins with Wood's glass filtered medium pressure mercury arc light before cell lysis measured after denaturing wash by Western blotting based pull down assay in presence of heat shock. The essentials: as §3
Experiment [7] addresses T1, Ubiquitin-like modifier-activating enzyme 1 (Homo sapiens) (UniProt P22314).
T1 sequence (whole entry): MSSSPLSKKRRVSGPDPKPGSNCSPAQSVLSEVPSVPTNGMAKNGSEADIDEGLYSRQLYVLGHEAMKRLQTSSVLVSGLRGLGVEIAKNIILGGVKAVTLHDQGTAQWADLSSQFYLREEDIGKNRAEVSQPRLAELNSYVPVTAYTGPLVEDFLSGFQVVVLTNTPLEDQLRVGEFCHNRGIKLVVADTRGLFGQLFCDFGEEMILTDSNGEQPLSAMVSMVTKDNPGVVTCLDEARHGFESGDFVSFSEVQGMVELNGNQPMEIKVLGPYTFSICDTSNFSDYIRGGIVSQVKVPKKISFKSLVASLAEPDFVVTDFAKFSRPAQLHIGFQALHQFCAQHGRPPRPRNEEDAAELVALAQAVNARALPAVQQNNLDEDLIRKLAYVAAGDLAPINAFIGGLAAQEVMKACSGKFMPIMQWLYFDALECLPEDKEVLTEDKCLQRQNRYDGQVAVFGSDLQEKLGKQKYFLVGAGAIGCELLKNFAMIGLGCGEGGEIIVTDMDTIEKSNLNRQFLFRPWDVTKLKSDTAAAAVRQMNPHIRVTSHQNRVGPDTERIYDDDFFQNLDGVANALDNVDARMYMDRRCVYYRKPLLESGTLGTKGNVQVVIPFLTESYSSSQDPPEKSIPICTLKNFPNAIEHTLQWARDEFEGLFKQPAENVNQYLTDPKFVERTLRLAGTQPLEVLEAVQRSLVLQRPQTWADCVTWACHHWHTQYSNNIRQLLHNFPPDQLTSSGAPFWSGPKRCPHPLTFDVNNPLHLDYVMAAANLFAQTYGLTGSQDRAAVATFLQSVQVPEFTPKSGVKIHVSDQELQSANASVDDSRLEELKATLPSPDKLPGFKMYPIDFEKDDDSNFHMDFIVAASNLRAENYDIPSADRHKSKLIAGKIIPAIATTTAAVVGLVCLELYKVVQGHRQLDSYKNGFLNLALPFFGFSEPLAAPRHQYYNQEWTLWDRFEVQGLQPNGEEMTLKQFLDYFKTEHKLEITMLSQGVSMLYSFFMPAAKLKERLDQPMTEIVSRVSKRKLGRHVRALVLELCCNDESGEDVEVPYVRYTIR
Kind of experiment: Binding affinity to UBA1 in human Jurkat cells at 150 uM followed by UV irradiation for 30 mins with Wood's glass filtered medium pressure mercury arc light prior to cell lysis measured after denaturing wash by SDS-PAGE based pull down assay. The essentials:
as §2

The target of experiment [8] is ATP synthase F(1) complex subunit beta, mitochondrial (Homo sapiens) (UniProt P06576). Nature of the experiment: Binding affinity to ATP5B in human Jurkat cells at 150 uM followed by UV irradiation for 30 mins with Wood's glass filtered medium pressure mercury arc light prior to cell lysis measured after denaturing wash by SDS-PAGE based pull down assay. The essentials:
as §2

Experiment [9] addresses ATP synthase F(1) complex subunit alpha, mitochondrial (Homo sapiens) (UniProt P25705). Kind of experiment: Binding affinity to ATP5A1 in human Jurkat cells at 150 uM followed by UV irradiation for 30 mins with Wood's glass filtered medium pressure mercury arc light prior to cell lysis measured after denaturing wash by SDS-PAGE based pull down assay. The essentials:
as §2

In experiment [10] the target is Heat shock protein HSP 90-alpha (Homo sapiens) (UniProt P07900). Nature of the experiment: Binding affinity to HSP90AA1 in human Jurkat cells at 150 uM followed by UV irradiation for 30 mins with Wood's glass filtered medium pressure mercury arc light prior to cell lysis measured after denaturing wash by LC-MS/MS based pull down assay. The essentials: (§4)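 Silver-stained bands from cells irradiated before lysis were excised, destained, reduced with 10 mM DTT, alkylated with 50 mM iodoacetamide and digested with trypsin overnight. Peptides were extracted in 1% TFA/50% acetonitrile. Nano-C18 LC used a 2–50% acetonitrile gradient with 0.1% formic acid over 50 min at 260 nL/min, followed by MS/MS identification.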

The target in experiment [11] is RuvB-like 2 (Homo sapiens) (UniProt Q9Y230). Kind of experiment: Binding affinity to RUVBL2 in human Jurkat cells at 150 uM followed by UV irradiation for 30 mins with Wood's glass filtered medium pressure mercury arc light prior to cell lysis measured after denaturing wash by LC-MS/MS based pull down assay. The essentials:
as §4

Experiment [12] has as its target Eukaryotic translation initiation factor 3 subunit F (Homo sapiens) (UniProt O00303). Kind of experiment: Binding affinity to EIF3F in human Jurkat cells at 150 uM followed by UV irradiation for 30 mins with Wood's glass filtered medium pressure mercury arc light prior to cell lysis measured after denaturing wash by LC-MS/MS based pull down assay. The essentials:
as §4

Sequence of Calcium/calmodulin-dependent protein kinase type II subunit beta (Q13554 whole entry): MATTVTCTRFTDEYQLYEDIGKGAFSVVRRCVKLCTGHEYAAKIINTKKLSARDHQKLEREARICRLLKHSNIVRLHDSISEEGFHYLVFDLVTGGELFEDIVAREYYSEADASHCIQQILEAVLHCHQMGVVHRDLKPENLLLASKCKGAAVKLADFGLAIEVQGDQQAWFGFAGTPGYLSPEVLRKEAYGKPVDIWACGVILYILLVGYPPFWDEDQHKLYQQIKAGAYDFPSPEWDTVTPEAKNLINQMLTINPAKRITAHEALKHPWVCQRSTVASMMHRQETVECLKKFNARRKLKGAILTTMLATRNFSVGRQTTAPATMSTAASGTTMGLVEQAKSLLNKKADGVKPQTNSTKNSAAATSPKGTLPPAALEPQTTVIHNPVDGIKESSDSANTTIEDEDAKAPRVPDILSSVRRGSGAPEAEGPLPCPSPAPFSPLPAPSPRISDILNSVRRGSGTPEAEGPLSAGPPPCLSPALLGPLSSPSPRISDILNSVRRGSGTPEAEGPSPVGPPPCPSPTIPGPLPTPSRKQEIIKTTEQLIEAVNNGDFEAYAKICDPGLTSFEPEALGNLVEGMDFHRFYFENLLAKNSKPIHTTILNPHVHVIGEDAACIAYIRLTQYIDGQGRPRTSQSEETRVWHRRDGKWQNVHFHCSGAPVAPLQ
Sequence of ATP synthase F(1) complex subunit beta, mitochondrial (Homo sapiens) (P06576 whole entry, one chain of several): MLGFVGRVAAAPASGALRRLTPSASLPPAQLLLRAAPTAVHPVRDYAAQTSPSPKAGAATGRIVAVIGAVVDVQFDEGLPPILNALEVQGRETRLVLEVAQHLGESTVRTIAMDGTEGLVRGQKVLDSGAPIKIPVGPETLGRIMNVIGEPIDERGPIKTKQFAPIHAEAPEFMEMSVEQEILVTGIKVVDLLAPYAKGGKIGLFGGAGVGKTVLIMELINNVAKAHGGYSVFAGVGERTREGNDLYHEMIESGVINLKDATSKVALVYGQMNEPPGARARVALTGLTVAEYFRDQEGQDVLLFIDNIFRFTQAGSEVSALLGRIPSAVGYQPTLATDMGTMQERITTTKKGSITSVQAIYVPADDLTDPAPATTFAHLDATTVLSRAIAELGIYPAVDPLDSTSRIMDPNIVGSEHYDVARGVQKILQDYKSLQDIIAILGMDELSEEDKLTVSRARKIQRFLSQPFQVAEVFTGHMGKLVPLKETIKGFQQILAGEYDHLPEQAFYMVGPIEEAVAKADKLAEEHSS
Sequence of ATP synthase F(1) complex subunit alpha, mitochondrial (Homo sapiens) (P25705 whole entry, one chain of several): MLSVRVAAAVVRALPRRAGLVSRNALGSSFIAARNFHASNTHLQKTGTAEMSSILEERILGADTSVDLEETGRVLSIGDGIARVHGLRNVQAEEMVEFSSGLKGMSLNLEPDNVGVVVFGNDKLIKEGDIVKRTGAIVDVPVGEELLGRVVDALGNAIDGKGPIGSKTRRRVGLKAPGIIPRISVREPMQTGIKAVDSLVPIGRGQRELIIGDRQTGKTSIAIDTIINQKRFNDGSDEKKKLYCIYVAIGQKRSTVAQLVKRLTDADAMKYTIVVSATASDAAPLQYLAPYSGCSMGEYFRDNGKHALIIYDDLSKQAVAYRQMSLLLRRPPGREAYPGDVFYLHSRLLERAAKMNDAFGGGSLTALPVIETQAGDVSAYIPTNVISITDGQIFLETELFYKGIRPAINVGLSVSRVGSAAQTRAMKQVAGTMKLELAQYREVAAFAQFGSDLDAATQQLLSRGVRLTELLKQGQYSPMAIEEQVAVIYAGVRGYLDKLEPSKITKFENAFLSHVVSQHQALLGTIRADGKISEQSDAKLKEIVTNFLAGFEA
Sequence of Eukaryotic translation initiation factor 3 subunit F (Homo sapiens) (O00303 whole entry): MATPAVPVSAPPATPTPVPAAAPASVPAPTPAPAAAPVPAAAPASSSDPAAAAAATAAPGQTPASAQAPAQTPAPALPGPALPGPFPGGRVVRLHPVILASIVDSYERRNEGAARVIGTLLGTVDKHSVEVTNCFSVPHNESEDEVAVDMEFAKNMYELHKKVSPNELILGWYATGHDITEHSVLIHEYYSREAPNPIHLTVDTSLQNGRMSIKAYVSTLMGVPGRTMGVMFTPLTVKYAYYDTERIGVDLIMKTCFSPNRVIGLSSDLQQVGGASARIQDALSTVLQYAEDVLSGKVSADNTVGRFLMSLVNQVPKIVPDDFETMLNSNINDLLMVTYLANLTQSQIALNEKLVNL
Sequence of RuvB-like 2 (Homo sapiens) (Q9Y230 whole entry): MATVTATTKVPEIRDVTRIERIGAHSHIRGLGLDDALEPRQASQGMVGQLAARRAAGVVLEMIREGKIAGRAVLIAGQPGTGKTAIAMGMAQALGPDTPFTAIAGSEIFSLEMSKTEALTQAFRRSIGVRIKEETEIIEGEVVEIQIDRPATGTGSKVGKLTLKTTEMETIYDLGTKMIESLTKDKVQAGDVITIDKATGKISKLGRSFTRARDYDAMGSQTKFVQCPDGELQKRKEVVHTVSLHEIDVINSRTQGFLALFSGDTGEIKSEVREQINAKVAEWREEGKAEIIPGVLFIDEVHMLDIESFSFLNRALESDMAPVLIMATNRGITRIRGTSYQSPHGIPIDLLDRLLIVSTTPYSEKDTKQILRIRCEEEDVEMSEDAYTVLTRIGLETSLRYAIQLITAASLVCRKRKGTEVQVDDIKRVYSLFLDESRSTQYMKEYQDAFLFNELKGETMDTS

`O=C(CCCC[C@@H]1SC[C@@H]2NC(=O)N[C@@H]21)NCCOCCOCCNC(=O)COc1cc(O)c2c(=O)c(O)c(-c3ccc(O)c(O)c3)oc2c1`: the half-maximal inhibitory concentration (IC50) (in general, the point on the concentration scale where inhibition reaches its midpoint) in [1] worked out at 25.9 µM. Besides, the outcome in [2] and in experiment [3] was inactive. For the same molecule, the outcome in [4], in [5], in experiment [6], in experiment [7], in experiment [8] and in [9] was Active. For the same molecule, the outcome in experiment [10], in experiment [11] and in experiment [12] was Active.
